Results taken from ChEMBL document CHEMBL4130522, “Synthesis and Pharmacological Evaluation of Selective Histone Deacetylase 6 Inhibitors in Melanoma Models” (ACS Med Chem Lett, 2017).
Active and inactive are the calls of the source. No cut-off for these calls is given here.

Key:
[1] = target: T1, Protein deacetylase HDAC6 (Homo sapiens) (UniProt Q9UBN7); assay: Inhibition of HDAC6 in human WM795 cells assessed as increase in acetylated histone H3 levels at 0.5 to 8 uM after 24 hrs by Western blot method; format: cell-based
T1 sequence (whole entry): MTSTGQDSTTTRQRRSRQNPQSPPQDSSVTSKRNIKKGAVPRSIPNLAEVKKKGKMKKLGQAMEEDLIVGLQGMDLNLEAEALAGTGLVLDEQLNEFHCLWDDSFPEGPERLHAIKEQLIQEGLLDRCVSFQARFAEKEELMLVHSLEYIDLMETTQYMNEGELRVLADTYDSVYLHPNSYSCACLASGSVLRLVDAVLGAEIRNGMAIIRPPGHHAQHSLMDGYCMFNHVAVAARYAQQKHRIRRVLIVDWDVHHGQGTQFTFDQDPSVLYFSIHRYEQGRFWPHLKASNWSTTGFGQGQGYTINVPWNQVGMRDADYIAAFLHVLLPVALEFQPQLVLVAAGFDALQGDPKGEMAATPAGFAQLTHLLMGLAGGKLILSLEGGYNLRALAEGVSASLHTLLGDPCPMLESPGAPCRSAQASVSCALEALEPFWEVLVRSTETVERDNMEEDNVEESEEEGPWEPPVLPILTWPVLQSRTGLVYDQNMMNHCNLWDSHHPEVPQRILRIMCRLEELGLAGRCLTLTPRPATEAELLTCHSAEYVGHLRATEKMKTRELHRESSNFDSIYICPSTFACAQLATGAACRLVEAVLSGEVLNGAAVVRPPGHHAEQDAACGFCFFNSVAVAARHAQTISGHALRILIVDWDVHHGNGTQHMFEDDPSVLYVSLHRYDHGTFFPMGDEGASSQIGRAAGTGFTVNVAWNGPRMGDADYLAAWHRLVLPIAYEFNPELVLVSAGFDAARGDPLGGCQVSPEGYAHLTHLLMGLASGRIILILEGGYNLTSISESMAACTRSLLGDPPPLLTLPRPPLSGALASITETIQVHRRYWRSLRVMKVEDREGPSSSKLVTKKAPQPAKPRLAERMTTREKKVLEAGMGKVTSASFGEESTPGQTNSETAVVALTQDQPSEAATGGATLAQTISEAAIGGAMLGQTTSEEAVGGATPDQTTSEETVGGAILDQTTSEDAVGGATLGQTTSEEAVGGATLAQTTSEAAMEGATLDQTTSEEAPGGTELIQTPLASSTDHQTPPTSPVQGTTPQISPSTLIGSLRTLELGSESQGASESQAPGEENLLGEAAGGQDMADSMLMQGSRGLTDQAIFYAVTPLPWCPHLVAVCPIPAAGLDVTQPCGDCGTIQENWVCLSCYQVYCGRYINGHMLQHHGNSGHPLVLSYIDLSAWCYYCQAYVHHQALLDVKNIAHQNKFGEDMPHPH
How it was run: (§1)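 WM795 human melanoma cells were treated for 24 h across a range of concentrations. Protein extracts were run on SDS-PAGE and immunoblotted with antibodies to HDAC6, α-tubulin, acetylated α-tubulin, histone H3 and acetylated H3. A selective HDAC6 inhibitor and a pan-HDAC inhibitor were included on each blot as positive controls. Blots are representative of three independent experiments.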

[2] = target: T1, Protein deacetylase HDAC6 (Homo sapiens); assay: Inhibition of HDAC6 in human WM795 cells assessed as increase in acetylated alpha-tubulin levels at 0.5 to 8 uM after 24 hrs by Western blot method; format: cell-based; how it was run: as §1
[3] = target: T2, Protein deacetylase HDAC6 (Homo sapiens, UniProt Q9UBN7); assay: Inhibition of recombinant human full length HDAC6 expressed in baculovirus infected Sf9 insect cells using p53 (379 to 382 residues) derived RHKKAc as substrate preincubated for 5 to 10 mins followed by substrate addition measured after 2 hrs by fluorescence assay
T2 sequence (Q9UBN7 whole entry): T1 sequence (whole entry)

B16 [4] = assay: Antiproliferative activity against mouse B16 cells at 1 to 15 uM after 48 hrs by MTS assay; format: functional, cell-based
Mus musculus [5] = species: Mus musculus; assay: Antiproliferative activity against mouse SM1 cells at 1 to 15 uM after 48 hrs by MTS assay; format: functional, cell-based
[6] = Half life in human liver microsomes at 200 uM in presence of NADPH by LC-MS/MS analysis; format: ADME, microsome
[7] = Antitumor activity against mouse B16-F10-luc cells xenografted in C57BL/6 mouse assessed as mouse survival rate at 20 mg/kg, ip administered daily for 22 days (reference value: 40%); format: functional; conditions: 528 h
Mus musculus [8] = assay: Antitumor activity against mouse B16-F10-luc cells xenografted in C57BL/6 mouse assessed as reduction in tumor volume at 20 mg/kg, ip administered daily for 22 days; format: functional, organism-based
How it was run: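 C57BL/6 mice implanted subcutaneously with B16-F10-luc WT cells; daily intraperitoneal dosing at 20 mg/kg for 22 days versus vehicle group; tumor volume and survival monitored throughout.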

Mus musculus [9] = assay: Antitumor activity against mouse B16-F10-luc cells xenografted in C57BL/6 SCID mouse assessed as tumor growth inhibition at 20 mg/kg, ip administered daily for 20 days; format: functional, organism-based
Mus musculus [10] = species: Mus musculus; assay: Antiproliferative activity against mouse FcMCL cells at 1 to 15 uM after 48 hrs by MTS assay; format: functional, cell-based
Homo sapiens = species: Homo sapiens; assay: Selectivity ratio of IC50 for recombinant human full length HDAC8 expressed in baculovirus infected Sf9 insect cells to IC50 for recombinant human full length HDAC6 expressed in baculovirus infected Sf9 insect cells
[11] = Half life in mouse liver microsomes at 200 uM in presence of NADPH by LC-MS/MS analysis; format: ADME, microsome
[12] = target: T3, Protein deacetylase HDAC6 (Mus musculus) (UniProt Q9Z2V5); assay: Inhibition of HDAC6 in mouse RAW264.7 cells assessed as decrease in IL-10 production at 3 uM after 24 hrs by ELISA; format: cell-based
T3 sequence (whole entry): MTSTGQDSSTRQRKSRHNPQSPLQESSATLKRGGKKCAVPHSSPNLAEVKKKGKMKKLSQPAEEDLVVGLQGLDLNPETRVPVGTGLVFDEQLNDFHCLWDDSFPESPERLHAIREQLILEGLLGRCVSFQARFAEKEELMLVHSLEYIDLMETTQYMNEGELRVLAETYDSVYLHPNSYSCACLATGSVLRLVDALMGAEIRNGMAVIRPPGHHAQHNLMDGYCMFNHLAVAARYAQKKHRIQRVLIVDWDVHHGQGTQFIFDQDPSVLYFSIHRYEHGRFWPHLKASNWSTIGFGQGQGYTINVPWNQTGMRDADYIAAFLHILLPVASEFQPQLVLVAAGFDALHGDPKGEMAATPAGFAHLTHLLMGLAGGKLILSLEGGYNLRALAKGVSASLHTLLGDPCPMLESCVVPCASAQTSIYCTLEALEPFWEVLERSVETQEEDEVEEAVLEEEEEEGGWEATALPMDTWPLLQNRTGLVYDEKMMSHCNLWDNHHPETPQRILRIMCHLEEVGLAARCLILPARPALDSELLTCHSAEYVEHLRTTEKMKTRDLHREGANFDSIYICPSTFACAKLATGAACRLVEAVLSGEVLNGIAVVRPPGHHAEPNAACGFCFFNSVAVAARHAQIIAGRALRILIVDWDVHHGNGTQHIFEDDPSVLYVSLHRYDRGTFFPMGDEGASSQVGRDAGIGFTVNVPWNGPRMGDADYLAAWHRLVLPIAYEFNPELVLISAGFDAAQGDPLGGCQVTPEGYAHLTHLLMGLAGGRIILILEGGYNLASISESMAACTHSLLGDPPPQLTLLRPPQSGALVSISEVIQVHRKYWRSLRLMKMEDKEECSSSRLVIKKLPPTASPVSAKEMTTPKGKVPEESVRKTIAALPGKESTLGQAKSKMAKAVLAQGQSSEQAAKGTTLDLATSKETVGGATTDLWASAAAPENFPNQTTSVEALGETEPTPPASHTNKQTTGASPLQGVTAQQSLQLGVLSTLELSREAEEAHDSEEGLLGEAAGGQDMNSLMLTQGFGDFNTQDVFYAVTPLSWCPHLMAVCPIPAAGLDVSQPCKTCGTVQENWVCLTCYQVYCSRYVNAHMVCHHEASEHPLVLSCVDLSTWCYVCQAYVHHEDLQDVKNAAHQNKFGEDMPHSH
How it was run: (§2)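 Cells (primary peritoneal elicited macrophages from C57BL/6 mice, or RAW264.7 murine macrophages) stimulated with LPS 1 µg/mL, with or without 3 µM compound, for 24 h; supernatants collected and IL-10 quantified by ELISA; statistics versus untreated cells.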

[13] = target: T3, Protein deacetylase HDAC6 (Mus musculus); assay: Inhibition of HDAC6 in C57BL/6 mouse primary peritoneal macrophages assessed as decrease in IL-10 production at 3 uM after 24 hrs by ELISA; how it was run: as §2
Histone deacetylase 1 = Histone deacetylase 1 (Homo sapiens, UniProt Q13547); assay: Inhibition of recombinant human full length HDAC1 expressed in baculovirus infected Sf9 insect cells using p53 (379 to 382 residues) derived RHKKAc as substrate preincubated for 5 to 10 mins followed by substrate addition measured after 2 hrs by fluorescence assay
Chain of Histone deacetylase 1 (Q13547 whole entry, the tested form may be a part): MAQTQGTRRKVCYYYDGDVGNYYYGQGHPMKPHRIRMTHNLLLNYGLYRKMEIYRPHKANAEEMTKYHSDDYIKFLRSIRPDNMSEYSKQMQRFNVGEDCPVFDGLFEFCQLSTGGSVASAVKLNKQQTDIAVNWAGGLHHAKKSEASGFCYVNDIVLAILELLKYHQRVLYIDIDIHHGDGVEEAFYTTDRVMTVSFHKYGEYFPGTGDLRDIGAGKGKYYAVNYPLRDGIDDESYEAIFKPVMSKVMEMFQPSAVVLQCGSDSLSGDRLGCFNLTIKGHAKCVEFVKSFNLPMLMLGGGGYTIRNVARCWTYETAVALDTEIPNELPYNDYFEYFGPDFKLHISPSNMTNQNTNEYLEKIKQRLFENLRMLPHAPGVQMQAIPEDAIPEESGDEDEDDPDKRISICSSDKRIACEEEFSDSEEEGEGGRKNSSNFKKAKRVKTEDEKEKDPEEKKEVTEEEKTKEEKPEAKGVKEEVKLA

B16 [14] = assay: Antiproliferative activity against mouse B16 cells at lower concentration after 48 hrs by MTS assay; format: functional, cell-based
Mus musculus [15] = species: Mus musculus; assay: Antiproliferative activity against mouse FcMCL cells at lower concentration after 48 hrs by MTS assay; format: functional, cell-based
[16] = target: T1, Protein deacetylase HDAC6 (Homo sapiens); assay: Inhibition of recombinant human full length HDAC6 expressed in baculovirus infected Sf9 insect cells up to 30 uM using p53 (379 to 382 residues) derived RHKKAc as substrate preincubated for 5 to 10 mins followed by substrate addition measured after 2 hrs by fluorescence assay

CCCCN(Cc1ccc(C(=O)NO)cc1)C(=O)Nc1ccccc1
inhibition [1]: inactive | inhibition [2]: Active

CCCCN(Cc1ccc(NC(=O)[C@H](C)N)cc1)C(=O)Nc1ccccc1
IC50 ([3]; sf9): Not Active

CCCCN(Cc1ccc(C(=O)NO)cc1)C(=O)Nc1ccc2cn[nH]c2c1
Activity (B16 [4]): Active | Activity (Mus musculus [5]): Active | half-life at 200 µM [6]: 6.8 h | survival at 20 mg/kg [7]: 100% | Activity (Mus musculus [8]): Active | inhibition [1]: inactive | IC50 ([3]; read-out: IC50): 0.0016 µM | TGI (Mus musculus [9]): inactive | Activity (Mus musculus [10]): Active | Ratio IC50 (Homo sapiens): > 500 | half-life at 200 µM [11]: 3.98 h | inhibition [12]: Active | inhibition [13]: Active | inhibition [2]: Active

CCCCN(C(=O)Nc1cccc(N(C)C)c1)c1ccc(C(=O)NO)cc1
IC50 ([3]; read-out: IC50): 1.79 µM | IC50 (Histone deacetylase 1): > 30 µM

CCCCN(Cc1ccc(N(O)C=O)cc1)C(=O)Nc1ccccc1
IC50 ([3]; read-out: IC50): 1.02 µM | IC50 (Histone deacetylase 1): > 30 µM

O=C(NO)c1ccc(CN(CCCCO)C(=O)Nc2ccccc2)cc1
IC50 ([3]; read-out: IC50): 0.00087 µM | IC50 (Histone deacetylase 1): 2.91 µM | Ratio IC50 (Homo sapiens): > 500

CCCCN(Cc1ccc(C(=O)NO)cc1)C(=O)Nc1cccc(N(C)C)c1
Activity (B16 [14]): Active | Activity (Mus musculus [15]): Active | inhibition [1]: inactive | IC50 ([3]; read-out: IC50): 0.0017 µM | Ratio IC50 (Homo sapiens): > 500 | inhibition [2]: Active

CCCCN(Cc1ccc(/C(N)=N/O)cc1)C(=O)Nc1ccccc1
IC50 ([3]; sf9): Not Active

CCCCN(Cc1ccc(C(=O)NO)cc1)C(=O)NCCN1CCCC1
IC50 ([3]; read-out: IC50): 0.074 µM | IC50 (Histone deacetylase 1): 14.4 µM

CC(C)CN(Cc1ccc(C(=O)NO)cc1)C(=O)Nc1ccccc1
IC50 ([3]; read-out: IC50): 0.012 µM | IC50 (Histone deacetylase 1): 6.13 µM

CCCCN(Cc1ccc(NC(=O)CN)cc1)C(=O)Nc1ccccc1
IC50 ([3]; sf9): Not Active

CCCCN(Cc1ccc(C(=O)NO)cc1)C(=O)Nc1ncccn1
Activity (B16 [4]): Active | Activity (Mus musculus [5]): Active | inhibition [1]: inactive | IC50 ([3]; read-out: IC50): 0.006 µM | Activity (Mus musculus [10]): Active | inhibition [2]: Active

O=C(O)c1ccc(CN(CCCCO)C(=O)Nc2ccccc2)cc1
inhibition [16]: inactive | IC50 ([3]; sf9): Not Active

CN1CCc2c(c3ccccc3n2Cc2ccc(C(=O)NO)cc2)C1
Activity (Mus musculus [8]): Active

CCCCN(Cc1ccc(C(=O)NO)cc1)C(=O)Nc1cc(C)ccn1
IC50 ([3]; read-out: IC50): 0.043 µM | IC50 (Histone deacetylase 1): 7.54 µM
